Compounds with a hit are over-represented: about 3.1% of the library has one in this group of screens.
CSN inh = inhibitors of CSN-mediated cullin deneddylation, primary screen, biochemical, fluorescence polarization, uHTS; 360,000 compounds, 0.38% hits; inhibition, % at 12.5 µM; Purified CSN, SCF-Nedd8-OG deneddylation; COP9 signalosome complex subunit 5 (Homo sapiens), Q92905;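 active = pattern-corrected inhibition above about 35%, with an unprinted fluorescence ratio check between 0.5 and 1.5, limit read from the data, passing the limit was not always enough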
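Detection – fluorescence polarization · System – HEK293T-derived human Csn5 enzyme · Controls – substrate-only high control, full reaction low control · Timing – 90 min, room temperature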
LEDGF integ inh = blockers of LEDGF/p75-dependent integrase strand transfer – biochemical, TR-FRET, high throughput, primary screen; TR-FRET IN-LEDGF/p75 DNA integration, Eu/Cy5; inhibition, % at 3.7 µM; 370,000 compounds, 0.64% hits; AID 743269, 2014;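 active = inhibition above the screen-wide mean plus 3 SD, cut at about 13% in these data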;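 note: signal is the Cy5 over europium emission ratio at 671 and 618 nm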
rCAG RNA binder = binders of r(CAG) RNA repeats, primary screen, biochemical, fluorescence; r(CAG) RNA repeat, TO-PRO-1 dye displacement fluorescence; inhibition, % at 3 µM; 370,000 compounds, 1.3% hits; AID 651821, 2012;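 active = inhibition above the plate cutoff, the mean of all test compounds on that plate plus 3 SD, cut at about 35% in these data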;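 note: higher means more dye released from RNA so lower well fluorescence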
MBD2 inh = inhibitors of MBD2 binding to methylated DNA, primary screen, biochemical, TR-FRET, DNA-binding domain, human | Methyl-CpG-binding domain protein 2 (Homo sapiens), Q9UBB5 | MBD2 binding to methylated oligonucleotide | inhibition, % at 4.4 µM | 370,000 compounds, 0.31% hits; in the data active = inhibition above about 13%
ATG4B inhibitor = ATG4B protease inhibitors, primary screen, biochemical, fluorescence, uHTS | Cysteine protease ATG4B (Homo sapiens), Q9Y4P1 | ATG4B cleavage of LC3-PLA2, NBD-HPC fluorescence, 1 h | inhibition, % at 8.33 µM | 340,000 compounds, 0.51% hits | AID 504462, 2011; in the data active = inhibition above about 40%
UHRF1 MBD2 ctr = UHRF1 methylated DNA binding inhibitors, primary screen, counter-screen for MBD2 inhibitor project, biochemical, TR-FRET, human UHRF1, single concentration; E3 ubiquitin-protein ligase UHRF1 (Homo sapiens), Q96T88; UHRF1 binding to methylated oligo; inhibition, % at 4.4 µM; 370,000 compounds, 0.75% hits; AID 687016, 2013; in the data active = inhibition above about 21%;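 note: UHRF1 SRA domain binding a hemimethylated CpG hairpin DNA probe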
Target sequence (Q96T88 whole entry, looked up, the tested form may be a part): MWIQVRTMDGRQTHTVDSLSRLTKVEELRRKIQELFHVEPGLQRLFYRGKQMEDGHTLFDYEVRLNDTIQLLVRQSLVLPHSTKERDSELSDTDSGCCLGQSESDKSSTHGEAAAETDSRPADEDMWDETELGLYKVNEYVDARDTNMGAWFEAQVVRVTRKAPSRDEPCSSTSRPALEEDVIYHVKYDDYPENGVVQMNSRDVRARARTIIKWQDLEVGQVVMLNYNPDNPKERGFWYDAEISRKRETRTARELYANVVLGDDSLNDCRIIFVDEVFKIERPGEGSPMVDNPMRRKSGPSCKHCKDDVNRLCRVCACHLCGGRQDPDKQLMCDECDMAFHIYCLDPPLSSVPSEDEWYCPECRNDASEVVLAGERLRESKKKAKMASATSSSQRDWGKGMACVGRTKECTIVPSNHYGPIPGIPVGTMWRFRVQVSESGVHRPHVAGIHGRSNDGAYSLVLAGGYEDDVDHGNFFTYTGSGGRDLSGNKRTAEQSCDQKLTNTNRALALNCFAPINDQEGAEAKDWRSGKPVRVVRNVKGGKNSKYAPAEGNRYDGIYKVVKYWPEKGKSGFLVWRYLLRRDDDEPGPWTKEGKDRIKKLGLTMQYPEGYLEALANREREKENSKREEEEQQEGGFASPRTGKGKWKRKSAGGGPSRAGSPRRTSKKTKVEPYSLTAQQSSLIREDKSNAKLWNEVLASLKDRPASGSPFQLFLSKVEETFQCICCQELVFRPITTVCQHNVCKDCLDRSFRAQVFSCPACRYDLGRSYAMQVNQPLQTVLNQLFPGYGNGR
IN multimer act = HIV-1 IN multimer formation enhancers, counter-screen for LEDGF/p75 integration inhibitor project, biochemical, TR-FRET; shares compounds with LEDGF integ inh; TR-FRET HIV-1 integrase multimerization; activation, % at 7.7 µM; 2,000 compounds, 17% hits; in the data active = activation above about 8.9%
TRFRET interf = TR-FRET optical interference artefacts, confirmation, artefact control for LEDGF/p75-dependent integration inhibitor project, biochemical, HIV-1 IN multimerization; 2,000 tested, under 10 active; TR-FRET optical interference counterscreen; inhibition, % at 7.7 µM; shares compounds with LEDGF integ inh;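 active = inhibition above the mean over all tested compounds plus 3 SD, which no compound reached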
LEDGF integ conf = inhibitors of HIV-1 IN-LEDGF/p75 DNA integration, confirmation, biochemical, TR-FRET | inhibition, % at 3.7 µM | shares compounds with LEDGF integ inh | TR-FRET LEDGF/p75-dependent HIV-1 integration | 2,000 compounds, 36% hits | AID 1053136, 2014; in the data active = inhibition above about 14%
Hits are given with their value.

`O=C1C=C(O)CC(c2ccco2)C1` (stereo unspecified) gave CSN inh inactive, LEDGF integ inh 37.9, rCAG RNA binder inactive, MBD2 inh inactive, ATG4B inhibitor inactive, UHRF1 MBD2 ctr 35.6, IN multimer act inactive, TRFRET interf inactive and LEDGF integ conf 21.5.
`CCOc1cc(N2CCOCC2)c(OCC)cc1NC(=O)CSc1ncccc1C(=O)O` gave CSN inh inactive, LEDGF integ inh 29, rCAG RNA binder inactive, MBD2 inh inactive, ATG4B inhibitor inactive, UHRF1 MBD2 ctr inactive, IN multimer act inactive, TRFRET interf inactive and LEDGF integ conf inactive.
`C#CCNC(=O)C[C@H]1C[C@@]2(C(=O)OC)C(=C[C@H](COCc3ccccc3)O[C@@H]2C)N(Cc2ccc(Cl)cc2Cl)C1=O` gave LEDGF integ inh inactive, rCAG RNA binder inactive, MBD2 inh inactive and UHRF1 MBD2 ctr inactive.
For CN(C)c1cccc2c1c(NS(=O)(=O)c1cn(C)cn1)nn2C the results were CSN inh inactive, LEDGF integ inh 15, rCAG RNA binder inactive, MBD2 inh inactive, ATG4B inhibitor inactive, UHRF1 MBD2 ctr inactive, IN multimer act inactive, TRFRET interf inactive and LEDGF integ conf inactive.
For COc1ccc2c(c1)Cc1sc(NC(=O)c3ccco3)nc1-2 the results were CSN inh inactive, LEDGF integ inh 38, rCAG RNA binder inactive, MBD2 inh inactive, ATG4B inhibitor inactive, UHRF1 MBD2 ctr inactive, IN multimer act inactive, TRFRET interf inactive and LEDGF integ conf inactive.
O=C(Nc1cccc(C2=NCCN2)c1)Nc1cccc(C2=NCCN2)c1 was read as CSN inh inactive, LEDGF integ inh 18, rCAG RNA binder inactive, MBD2 inh inactive, ATG4B inhibitor inactive, UHRF1 MBD2 ctr inactive, IN multimer act inactive, TRFRET interf inactive and LEDGF integ conf 18.
For COCc1nnc(NS(=O)(=O)c2ccc(Cl)cc2)s1 the results were CSN inh inactive, LEDGF integ inh inactive, rCAG RNA binder inactive, MBD2 inh inactive, ATG4B inhibitor inactive and UHRF1 MBD2 ctr inactive.
Screening Cc1cccc(C)c1N=Cc1c(O)n(-c2nccs2)c(=O)c2ccccc12 returned CSN inh inactive and ATG4B inhibitor inactive.
C/C(=C\C(=O)c1ccccc1)Nc1ccc(O)cc1 was read as CSN inh inactive, LEDGF integ inh 20.5, rCAG RNA binder inactive, MBD2 inh inactive, ATG4B inhibitor inactive, UHRF1 MBD2 ctr inactive, IN multimer act inactive, TRFRET interf inactive and LEDGF integ conf inactive.
`CCOC(=O)C1(C)C=C(Nc2ccc(O)cc2)C(=O)N1c1ccc(O)cc1` (stereo unspecified) gave CSN inh inactive, LEDGF integ inh 14.3, rCAG RNA binder inactive, MBD2 inh inactive, ATG4B inhibitor inactive, UHRF1 MBD2 ctr inactive, IN multimer act inactive, TRFRET interf inactive and LEDGF integ conf inactive.
For CCOc1ccccc1NC(=O)CN1CCC(NC(=O)c2ccccc2C)CC1 the results were CSN inh inactive, LEDGF integ inh 20.7, rCAG RNA binder inactive, MBD2 inh inactive, ATG4B inhibitor inactive, UHRF1 MBD2 ctr inactive, IN multimer act inactive, TRFRET interf inactive and LEDGF integ conf inactive.
Screening Cc1cc(C)cc(C(=O)OCCCN(C)C2CN(Cc3cn(Cc4ccc([N+](=O)[O-])cc4)nn3)S(=O)(=O)C2)c1 (stereo unspecified) returned LEDGF integ inh inactive, rCAG RNA binder inactive, MBD2 inh inactive and UHRF1 MBD2 ctr inactive.
For CCCn1c2ccccc2c2nnc(SCc3[nH]c(=O)[nH]c3C(=O)CCCCC(=O)OCC)nc21 the results were CSN inh inactive, LEDGF integ inh 29.5, rCAG RNA binder inactive, MBD2 inh inactive, ATG4B inhibitor inactive, UHRF1 MBD2 ctr inactive, IN multimer act inactive, TRFRET interf inactive and LEDGF integ conf 18.8.
Screening COc1ccc(OC)c(S(=O)(=O)Nc2ccc(O)c3ccccc23)c1 returned CSN inh inactive, LEDGF integ inh 23, rCAG RNA binder inactive, MBD2 inh inactive, ATG4B inhibitor inactive, UHRF1 MBD2 ctr inactive, IN multimer act inactive, TRFRET interf inactive and LEDGF integ conf inactive.
`CC1CCN(C(=S)NC(=O)c2ccc(C(C)(C)C)cc2)CC1` gave CSN inh inactive, LEDGF integ inh inactive, rCAG RNA binder inactive, MBD2 inh inactive, ATG4B inhibitor inactive and UHRF1 MBD2 ctr inactive.
`COc1cc(CCC(O)CC(=O)CCc2ccccc2)ccc1O` (stereo unspecified) gave CSN inh inactive, LEDGF integ inh 23, rCAG RNA binder inactive, MBD2 inh inactive, ATG4B inhibitor inactive, UHRF1 MBD2 ctr inactive, IN multimer act inactive, TRFRET interf inactive and LEDGF integ conf inactive.
`Cc1cc(Cl)ccc1OCC(=O)N/N=C/c1ccc[nH]1` gave LEDGF integ inh inactive, MBD2 inh inactive and UHRF1 MBD2 ctr inactive.
For CCc1nnc(NC(=O)c2oc3cc(C)c(C)cc3c2C)s1 the results were CSN inh inactive, LEDGF integ inh 16, rCAG RNA binder inactive, MBD2 inh inactive, ATG4B inhibitor inactive, UHRF1 MBD2 ctr inactive, IN multimer act inactive, TRFRET interf inactive and LEDGF integ conf inactive.
`Cn1c(SCC(=O)NC(=O)NCc2ccco2)nnc1-c1ccccc1` gave CSN inh inactive, LEDGF integ inh 22, rCAG RNA binder inactive, MBD2 inh inactive, ATG4B inhibitor inactive, UHRF1 MBD2 ctr 22, IN multimer act inactive, TRFRET interf inactive and LEDGF integ conf inactive.
CCOC(=O)[C@]12CCCC=C1N(CCCOC)C(=O)[C@@H]2CC(=O)NCc1cccc(C(F)(F)F)c1 was read as LEDGF integ inh inactive, rCAG RNA binder inactive, MBD2 inh inactive and UHRF1 MBD2 ctr inactive.
C=CCN1[C@H](C#N)[C@@H](c2ccccc2)[C@H]1CO was read as LEDGF integ inh inactive, rCAG RNA binder inactive, MBD2 inh inactive and UHRF1 MBD2 ctr inactive.
For CC(=O)c1cc(-c2cnn(Cc3ccccc3)c2)c(=O)n2c1CCC2 the results were LEDGF integ inh inactive, rCAG RNA binder inactive, MBD2 inh inactive and UHRF1 MBD2 ctr inactive.
